Assay results pooled from the literature.
Compare with care: the assays were run in different laboratories.
Medium: plasma

COc1ccc([C@@H]2CN(C(=O)[C@@H](O)CO)C[C@@]2(C)[C@@H](C)O)cc1OC1CN(c2ccc(C)cn2)C1
Vd/F (human; oral; 10 mg; single dose, healthy volunteers): 57.6 L

c1cnc2ccc(Nc3nc(NC4CC4)c4nc[nH]c4n3)cc2c1
Vd/F (human; oral; 200 mg/m²; patients): 267 L

C[C@@]1(c2cc(NC(=O)c3ccc(C#N)cn3)ccc2F)C=CSC(N)=N1
Vd/F (human; oral; 150 mg; single dose): 247 L

CC(C)(Sc1ccncc1-c1ccc(C#N)c2ccccc12)C(=O)O
Vd/F (male human; oral; 5 mg; single dose, fed, healthy volunteers): 625 L

Cc1cc(Nc2cc(N3CCN(C)CC3)nc(/C=C/c3ccccc3)n2)n[nH]1
Vd/F (human; oral; 350 mg/m²; patients): 2340 L

CCNCCCNC/C=C\CNCCCNCC
Vd (human; intravenous; 150 mg; patients, infusion): 1.55 L/kg

COc1cc(C(=O)NC2CCN(C)CC2)c(F)cc1Nc1ncc(C(F)(F)F)c(Oc2cccc3c2C(=O)N(C)C3)n1
Vd/F (human; oral; 25 mg; multiple doses, once daily, patients): 520 L

CO[C@H]1CC[C@H](N2C(=O)CNc3ncc(-c4ccc(C(C)(C)O)nc4)nc32)CC1
Vd/F (human; oral; 30 mg; patients): 195 L
